# RGS4 pot – RGS4 potentiators or activators, primary screen, cell-based, HEK293 M3R inducible RGS4, calcium flux; carbachol calcium flux Fluo4; hits give low values; B-score at 10 µM; 310,000 compounds, 0.92% hits; AID 463111, 2010;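 active = B-score of the integrated calcium signal more than 4 SD below the library mean, with starting fluorescence not abnormally high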;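 note: negative B-score means reduced calcium response which marks RGS4 activation or potentiation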
#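 Also added: carbachol at ECmax as muscarinic agonist stimulus; Assay system: HEK293 cells with stable M3R and inducible RGS4; Timing: overnight RGS4 induction, 30 min dye load 37 °C, 20 min compound RT; Measured by: Fluo4-AM (2 µM) calcium-flux fluorescence, kinetic read.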
# PHOSPHO1 block – PubChem AID 1565; inhibition, % at 13.3 µM; recombinant PHOSPHO1, absorbance phosphatase assay; 290,000 compounds, 1.1% hits; in the data active = inhibition above about 60%
# RGS4 inh – RGS4 inhibitors, primary screen, cell-based, HEK293 M3R inducible RGS4, calcium flux; Regulator of G-protein signaling 4 (Homo sapiens), P49798; Fluo-4 calcium flux; hits give high values; triggered by carbachol at its EC20; B-score at 10 µM; 310,000 compounds, 0.45% hits; AID 463165, 2010;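 active = B-score, a plate-corrected calcium signal, over three deviations above library mean, with baseline fluorescence within five deviations of library mean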;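 note: RGS4 expression induced by doxycycline in cells with stable M3 receptor; B-score is computed from the integrated fluorescence ratio over baseline after carbachol; higher B-score means a larger calcium signal and so more RGS4 inhibition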
# Target sequence (P49798 whole entry, looked up): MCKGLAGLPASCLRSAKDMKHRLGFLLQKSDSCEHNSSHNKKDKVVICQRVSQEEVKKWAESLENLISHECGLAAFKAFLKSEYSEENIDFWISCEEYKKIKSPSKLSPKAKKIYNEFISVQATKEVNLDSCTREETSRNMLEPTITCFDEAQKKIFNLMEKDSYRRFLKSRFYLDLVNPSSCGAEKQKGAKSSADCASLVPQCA
# MrgX1 PAM – positive allosteric modulators of MrgX1, primary screen, HEK293 cells, Fluo-4 calcium flux; 310,000 compounds, 0.63% hits; Mas-related G-protein coupled receptor member X1 (Homo sapiens), Q96LB2; FDSS; hits give high values; AID 588675, 2011; B-score at 10 µM;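 active = plate-corrected calcium response at least 3 library SD above typical, normal starting fluorescence, not activating the receptor alone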;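 note: compound read alongside a low EC10 to EC30 dose of BAM8-22 agonist; peak minus trough fluorescence over baseline measured at the second addition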
# Target sequence (Q96LB2 whole entry, looked up): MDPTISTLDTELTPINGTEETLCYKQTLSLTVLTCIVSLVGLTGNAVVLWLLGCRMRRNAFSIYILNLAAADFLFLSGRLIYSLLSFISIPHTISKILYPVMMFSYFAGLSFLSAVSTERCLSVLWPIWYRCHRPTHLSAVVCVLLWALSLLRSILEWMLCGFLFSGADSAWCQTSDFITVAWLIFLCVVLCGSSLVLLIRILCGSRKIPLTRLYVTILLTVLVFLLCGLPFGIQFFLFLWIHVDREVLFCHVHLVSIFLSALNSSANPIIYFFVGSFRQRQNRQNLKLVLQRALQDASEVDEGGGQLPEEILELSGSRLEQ
# MrgX1 antag – antagonists of human MrgX1 receptor, primary screen, HEK293 cells, Fluo-4 calcium flux; 310,000 compounds, 1.3% hits; Mas-related G-protein coupled receptor member X1 (Homo sapiens), Q96LB2; B-score at 10 µM; BAM8-22 antagonism; hits give low values;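 active = calcium-response B-score plate-corrected more than 3 library SD below zero, starting fluorescence within 5 deviations, no agonist response on first addition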;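 note: peak minus trough fluorescence over baseline after final BAM8-22 challenge near maximal dose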
# MrgX1 ag – agonists of human MrgX1 receptor, primary screen, HEK293 cells, Fluo-4 calcium flux. 310,000 compounds, 0.44% hits. B-score at 10 µM. Mas-related G-protein coupled receptor member X1 (Homo sapiens), Q96LB2. Fluo-4 calcium fluorescence, agonist mode; hits give high values. AID 588627, 2011;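 active = calcium response B-score plate-corrected fluorescence ratio at least 3 library SD, with starting fluorescence B-score inside 5 SD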
#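 Material: MrgX1-expressing HEK293 cells / Dosing: compound as first of three additions / Incubation: overnight seeding, then 1 h dark dye loading / Signal: Fluo-4 NW calcium fluorescence / Evaluation: B-scored fluorescence response ratio / Benchmarks: positive and negative control wells on each plate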
# Starred values were filed as active, the others as inactive; i = inactive; . = not tested or not shown. Shown are actives, neighbours in structure and some others; about 4.5% of the full set was active somewhere.
SMILES,RGS4 pot,PHOSPHO1 block,RGS4 inh,MrgX1 PAM,MrgX1 antag,MrgX1 ag
CCOc1ccc(N2CC(C(=O)Nc3ccccc3C(=O)N3CCOCC3)CC2=O)cc1 (stereo not drawn),i,24,i,i,i,i
COc1ccc(-n2c(C)cc(C(=O)CSc3nn4c(=O)c(C(C)(C)C)nnc4s3)c2C)cc1,i,94*,i,i,i,i
CCCCn1c(=O)nc2n(-c3ccccc3)c3ccccc3cc-2c1=O,-9.7*,-37,i,i,i,i
CCNc1nc(NCC)nc(SCCOC(=O)c2ccccc2)n1,i,3,i,i,i,42*
CSC1=NS(=O)(=O)c2c(C)nn(C)c2S1,i,90*,i,i,i,i
COC(=O)c1ccc(Cn2nc(C)c([N+](=O)[O-])c2C)o1,i,32,i,i,i,i
O=C(c1nn(-c2ccccc2)c(=O)c2ccccc12)N1CCN(c2ncccn2)CC1,i,34,i,i,i,i
Cc1c(CCC(=O)N[C@@H](CC(C)C)C(=O)O)c(=O)oc2cc3oc4c(c3cc12)CCCC4,i,38,i,14*,i,i
CCN1/C(=C/C=C/C=C/c2sc3ccccc3[n+]2CC)Sc2ccccc21,i,-1,i,i,i,i
O=C(COc1ccc(Cl)cc1)NCc1nnc(SCC(=O)NC2CCCC2)o1,i,-17,i,i,-6.4*,i
Cc1cc(C)cc(N=Cc2[nH]c3ccc(Br)c(Cl)c3c2O)c1,i,-8,i,i,i,39*
CN(C)S(=O)(=O)Oc1ccc(Cl)cc1C(=O)Nc1ccc(F)cc1F,i,35,i,i,i,i
COc1ccccc1OCC(=O)NNC(=S)NC(=O)c1ccco1,i,95*,i,i,i,i
O=C(Nc1nnc(-c2ccco2)s1)c1ccccc1,i,74*,i,i,i,i
Fc1c(F)c(-n2nnc3ccccc32)c(F)c(F)c1Cl,i,7,i,i,i,i
CN1CCN(C(=O)CCN2C(=O)c3ccccc3S2(=O)=O)CC1,i,.,i,i,-7.4*,i
COc1ccc(OC)c(NC(=O)CC2C(=O)NCCN2C(=O)c2ccccc2)c1 (stereo not drawn),i,18,i,i,i,i
CC(=O)N(c1nc(/C=C\C(=O)O)cs1)c1ccccc1F,i,28,i,i,i,32*
Cc1oc(C)c(C(=O)O)c1C(=O)O,i,39,i,i,i,i
COc1ccc2cc(/C=C3\SC(=S)NC3=O)c(N3CCOCC3)nc2c1,i,-7,i,i,-6.9*,i
CCCC(c1nnnn1CCOC)N(Cc1cc2cc(C)c(C)cc2[nH]c1=O)CC1CCCO1 (stereo not drawn),i,4,i,i,i,i
COc1ccc(C2C(C(C)=O)=C(C)N=c3s/c(=C\c4cc(C)n(C)c4C)c(=O)n32)c(OC)c1 (stereo not drawn),i,71*,i,i,i,i
CSC1=N/C(=C\c2cccc(F)c2)C(=O)S1,i,67*,i,i,i,i
O=C(COCC(=O)NCc1ccccc1)NCc1ccccc1,i,40,i,i,i,i
CSc1cccc(NC(=O)C2CCN(S(=O)(=O)c3ccc(F)cc3)CC2)c1,i,-31,i,i,i,i
SMILES,RGS4 pot,PHOSPHO1 block,RGS4 inh,MrgX1 PAM,MrgX1 antag,MrgX1 ag
N#Cc1ccc(-c2ccc(Cl)cc2)nc1SCC(=O)c1cccc(Cl)c1,i,76*,i,i,i,i
O=C(COC(=O)c1cccc([N+](=O)[O-])c1)NCc1ccc2c(c1)OCO2,i,7,i,i,i,i
Cc1cccc(Nc2nc(-c3ccccn3)cs2)n1,i,71*,i,i,i,i
CCCN1C(=O)/C(=C/C=C2\N(CC)c3ccccc3C2(C)C)SC1=S,i,28,i,12*,i,i
Cn1nc(-c2ccc(C(=O)NC3CCCCC3)cc2)c2ccccc2c1=O,i,-16,i,9.5*,i,i
CCOc1cc(/C=N/NC(=O)Cn2nc([N+](=O)[O-])cc2C)ccc1OCc1ccc(F)cc1,i,29,i,i,-4.9*,i
Cc1ccc(C)n1-c1cccc(C(=O)O)c1,i,79*,i,i,i,i
COc1cc(/C=c2\sc3nc(-c4ccncc4)nn3c2=O)ccc1OC(C)=O,.,87*,.,.,.,.
O=S(=O)(/C=C/c1ccccc1)NC1CCCCCCC1,i,6,i,i,i,i
O=c1c2cc(Cl)ccc2[nH]c(=S)n1Cc1ccco1,i,-8,i,i,i,i
C=CCNC(=S)NNC(=O)c1ccc(OC(C)C)cc1,i,72*,i,i,i,i
O=C(NNC(=O)C1CCN(S(=O)(=O)c2ccc(Cl)cc2)CC1)c1ccc(S(=O)(=O)N2CCCCC2)cc1,i,16,i,i,i,i
Cc1ccc(-c2nc3cc(Br)cnc3nc2-c2ccc(C)cc2)cc1,i,-62,i,i,i,i
Cc1c(C(=O)N2CCN(c3ccccc3)CC2)sc2ncnc(N3CCC(C)CC3)c12,i,11,i,i,i,i
O=C(CCSc1ccc(Cl)cc1)N1CCN(c2ccc(O)cc2)CC1,-7.2*,32,i,i,i,i
O=C(CN1CCN(Cc2ccccc2)CC1)c1c[nH]c2ccccc12,i,80*,i,i,i,i
OCCC1CN(Cc2nc(-c3ccccc3)cs2)CCN1C1CCCC1 (stereo not drawn),-7.2*,64*,i,i,i,i
CN1C(=O)NC(c2cccc([N+](=O)[O-])c2)C2=C1CC(C)(C)CC2=O (stereo not drawn),i,-1,i,i,i,i
COc1cccc(C(=O)Nc2ccccc2F)c1,i,32,i,i,i,i
CC(C)CCNC(=O)CSc1nnc(-c2ccc(S(=O)(=O)N3CCCC3)cc2)n1C,i,-9,i,i,-5.4*,i
O=C(Nc1nnc(SCc2ccccc2)s1)c1cccc([N+](=O)[O-])c1,i,-9,i,i,i,i
O=[N+]([O-])c1ccc(OCC(O)CN(C2CCCCC2)C2CCCCC2)cc1 (stereo not drawn),i,-6,i,i,i,i
